Rows were chosen to be rich in hits. Some 3.5% of all compounds tested hit in one or more screens of this group.
PglD DTNB: C. jejuni PglD acetyltransferase inhibitors, primary screen, biochemical, DTNB colorimetric, single point | purified PglD enzyme, DTNB colorimetric CoA detection | UDP-N-acetylbacillosamine N-acetyltransferase PglD (Campylobacter jejuni) | AID 602405, 2012 | 360,000 compounds, 0.098% hits | inhibition, % at 12.5 µM; in the data active means inhibition above about 16%, passing the limit was not always enough; inconclusive means no clear call, values can overlap the other calls
Env fusion inh: inhibitors of HIV-1 Env-driven cell-cell fusion, primary screen, HeLa-JRFL effector, CEM21 target cells, luciferase; inhibition, % at 12.3 µM; 360,000 compounds, 1.1% hits;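 active means mean replicate inhibition score of at least 50 and every replicate individually at or above 50; inconclusive means only one of the two criteria met; inactive means mean below 50 and not all replicates reaching 50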;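 further: 0% = plate neutral controls and 100% = maraviroc near 300 nM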
DENV2 CPE rescue: inhibitors of DENV2 cytopathic effect, primary screen, cell-based, plate reader, single concentration; 350,000 compounds, 1.7% hits; CPE inhibition, % at 9.99 µM; DENV2-infected cells, cytopathic effect rescue; in the data active means CPE inhibition above about 20%, passing the limit was not always enough; inconclusive means no clear call, values can overlap the other calls; tested in BHK-21 cells;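 further: 0% = median of neutral control wells and 100% = median of positive control wells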
FN deposition inh: inhibitors of fibronectin matrix deposition, primary screen, AH1F cells, Alexa488-fibronectin fluorescence, plate reader | AH1F fibroblasts, overnight | inhibition, % at 12.6 µM | 350,000 compounds, 0.086% hits;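 active means mean inhibition across replicates of 30% or more, regardless of how many single replicates reach that level; inconclusive means mean under 30% yet at least half of replicates reach 30%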;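 further: positive control wells lacked labelled fibronectin entirely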
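Material – AH1F fibroblast monolayer, labelled fibronectin deposition · Reagent – labelled fibronectin 24 nM · Timing – 1 h adhesion, overnight exposure · Measured by – fluorescence at 485 nm excitation, 525 nm emission · Read-out – inhibition of fibronectin deposition signal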
PGC1a acetyl inh: inhibitors of PGC1a acetylation signal, primary screen, cell-based, U2OS, AlphaScreen, inhibitor mode; AlphaScreen anti-acetyl-lysine; with virally co-expressed GCN5 acetyltransferase; inhibition, % at 15.6 µM; 350,000 compounds, 0.17% hits; AID 651687, 2012;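 active means every replicate shows inhibition of at least 40%; inconclusive means mean inhibition at least 40% but some replicate below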;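 further: 0% = neutral control wells and 100% = positive control wells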
rRNA inh HTS: reduced GFP signal of wild-type E. coli, primary screen, bacterial rRNA inhibitor project, GFP/RFP fluorescence, OD600, single point; E. coli WT GFP vs humanized-ribosome RFP mutants, 24 h; hits give low values; DMSO median 0, no signal -100; GFP signal change (wild-type ribosome), % (concentration not given with the values); 350,000 compounds, 1.6% hits; AID 720706, 2013;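 active means significant combined selectivity score with lowered wild-type GFP, culture density cut under 30%, mutant RFP and density less affected; inactive means any of these conditions unmet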
An asterisk follows results filed as active; i = inactive; u = inconclusive; x = not tested or not shown; [ ] = remark or other dose.

SMILES	PglD DTNB	Env fusion inh	DENV2 CPE rescue	FN deposition inh	PGC1a acetyl inh	rRNA inh HTS
Cc1sc2ncnc(N3CCCCC3)c2c1C	4	x	-17	x	0	-49
COc1ccccc1-c1nnc(SCC(=O)Nc2c(Cl)cccc2Cl)o1	-2	-27	x	-1	-5	x
CCOC(=O)Cn1c(=O)oc2cc(S(=O)(=O)NC3CCCCC3)ccc21	-4	x	x	x	5	x
COc1ccc(CN(C)C[C@@H]2Oc3c(NC(=O)c4cc(C)nn4C)cccc3C(=O)N([C@H](C)CO)C[C@@H]2C)cc1	x	x	-8	x	-4	-1
CCOC(=O)C1CCCN(C(=O)c2ccc3oc(CCc4ccccc4)nc3c2)C1 (stereo not given)	-3	-9	-7	8	-1	-29*
COc1ccc(C2NC(=S)NC3=C2CCCC3=C2SCCS2)cc1 (stereo not given)	6	i	8	6	45*	12
Clc1ccc(OCCN2CCN(c3ncnc4sccc34)CC2)cc1	0	99*	x	-14	11	x
Cc1nc2ccccc2n2c(-c3ccccc3)c3c(=O)n(C)c(=O)n(C)c3c12	0	-101	x	14	6	-34*
Cc1noc(C)c1NC(=O)Nc1ccc2c(c1)C(=O)N([C@H](C)CO)C[C@H](C)[C@@H](CN(C)S(=O)(=O)c1ccc(F)cc1)O2	10	27	14	-4	8	7
C[C@@H]1CN([C@@H](C)CO)C(=O)c2cc(NC(=O)C3CCCCC3)ccc2O[C@@H](C)CCCCO[C@@H]1CN(C)S(=O)(=O)c1cn(C)cn1	-1	1[16.7 µM]	5	x	x	-2
O=C(Nc1ccc(-n2ccc(C(F)(F)F)n2)cc1)Nc1cccc(Cl)c1	x	-29	-15	7	x	-51*
Cc1ccc(S(=O)(=O)Nc2ccc3c(c2)C(=O)N([C@@H](C)CO)C[C@H](C)[C@H](CN(C)Cc2ccncc2)OCCCC[C@H](C)O3)cc1	8	-6[16.7 µM]	0	1	-4	-3
C[C@@H]1CN([C@@H](C)CO)C(=O)c2cc(NS(=O)(=O)c3ccc(F)cc3)ccc2O[C@@H](C)CCCCO[C@H]1CN(C)S(=O)(=O)c1cn(C)cn1	-1	-10[16.7 µM]	u	0	x	-2
C[C@H](CO)N1C[C@H](C)[C@H](CN(C)S(=O)(=O)c2ccccc2)OCCCC[C@H](C)Oc2ccc(NC(=O)Nc3ccc(F)cc3)cc2C1=O	3	1[16.7 µM]	22*	x	-3	-1
COc1ccccc1CN1[C@@H](CC(C)=O)c2cc(C(F)(F)F)ccc2S1(=O)=O	3	29	71*	-3	8	-10
COc1cccc(S(=O)(=O)N(C)C[C@H]2Oc3cc(C#CCC(C)C)ccc3S(=O)(=O)N([C@@H](C)CO)C[C@H]2C)c1	1	71*[16.7 µM]	44*	-12	-1	3
CC(C)c1cn(CC[C@H]2CC[C@H](NC(=O)C3CC3)[C@H](CO)O2)nn1	5	-43[16.7 µM]	62*	-19	-7	1
CCOc1ccc(N(CC(=O)NC2CCCC2)S(=O)(=O)c2c(C)[nH]c(=O)[nH]c2=O)cc1	-2	1	54*	-4	-3	-1
CC=Cc1ccc2n(c1=O)C[C@@H]1[C@@H](CO)[C@H](C(=O)NCCC)N(C(=O)C3CCOCC3)[C@H]21 (mixture of isomers)	0	x	-8	x	x	5
CCOC(=O)c1cc(S(=O)(=O)N2CCc3ccccc32)cn1C	-1	8	39*	-3	2	17
C[C@H]1CN([C@@H](C)CO)S(=O)(=O)c2ccc(-c3cccc(F)c3)cc2O[C@H]1CN(C)S(=O)(=O)c1ccccc1	1	90*[16.7 µM]	-1	x	-30	-4
CC(C)NC(=O)N(C)C[C@H]1Oc2ccc(NC(=O)CCC(F)(F)F)cc2C(=O)N([C@H](C)CO)C[C@H]1C	-3	x	71*	x	1	6
CCC(=O)Nc1ccc2c(c1)C(=O)N(C)C[C@@H](OC)[C@@H](C)CN(C(=O)CC)[C@H](C)CO2	2	-7[16.7 µM]	5	-1	9	0
COc1ccc(N2CCN(CCOc3ccc4c(C)cc(=O)oc4c3)CC2)cc1	1	14	-3	2	-10	9
Cc1cccc(CSCC(=O)N2CCN(S(=O)(=O)c3ccccc3C#N)CC2)c1	-6	5	10	-2	-2	-16*
SMILES	PglD DTNB	Env fusion inh	DENV2 CPE rescue	FN deposition inh	PGC1a acetyl inh	rRNA inh HTS
C[C@@H]1CCCCO[C@@H](CN(C)C(=O)C2CCCCC2)[C@H](C)CN([C@H](C)CO)C(=O)c2cc(NC(=O)c3ccncc3)ccc2O1	3	-8[16.7 µM]	136*	x	-12	-5
CCOC(=O)C1=C[C@@H](C(C)C)N(S(=O)(=O)c2ccc([N+](=O)[O-])cc2)[C@H]1c1ccccc1	-4	51	u	-11	-26	2
Cc1ccc(-c2ccc3c(c2)O[C@@H](CN(C)C(=O)Nc2ccc(F)cc2)[C@@H](C)CN([C@@H](C)CO)S3(=O)=O)cc1	-1	13[16.7 µM]	30*	7	4	-4
O=C(CSc1ccncc1)Nc1ccc(S(=O)(=O)Nc2nccs2)cc1	x	13	8	-1	x	5
O=C(Nc1ccc(Cl)cc1)NN1CCCCCC1	1	-13	-4	x	-8	-32
Cc1ccc(S(=O)(=O)CCC(=O)Nc2cc(C)on2)cc1	3	u	0	-1	-3	10
CCCCSCCCNC(=S)Nc1ccccc1C	4	7	3	-2	5	-17
C[C@H](CO)N1C[C@H](C)[C@H](CN(C)Cc2ccc(C(=O)O)cc2)OCCCC[C@H](C)Oc2ccc(NC(=O)CCCN(C)C)cc2C1=O	3	-12[16.7 µM]	30*	x	2	5
C[C@H](CO)N1C[C@H](C)[C@@H](CN(C)C(=O)c2cnccn2)Oc2ncc(C#CCC3CCCC3)cc2C1=O	-2	4[16.7 µM]	36*	-19	-4	-1
COc1ccc(Nc2nc(NCc3ccco3)nc(N/N=C/c3ccccc3F)n2)cc1	-17	-18	0	9	-10	-27*
COCC(=O)N1[C@@H](CO)[C@@H](c2ccccc2)C12CN(C(=O)c1cccc(F)c1)C2	x	x	29*	x	10	2
COc1ccc(C(CNC(=O)c2cccc3cccnc23)N(C)C)cc1 (stereo not given)	5	-3	46*	-8	-17	-3
CC1CCCC(NC(=O)COC(=O)Cc2ccc(Cl)cc2)C1C (stereo not given)	-3	x	-2	-1	4	-11
O=C(C[C@@H]1C[C@@H]2c3cc(NS(=O)(=O)c4ccc(F)cc4)ccc3O[C@@H]2[C@H](CO)O1)NC1CCCCC1	1	-5[16.7 µM]	1	x	3	-2
O=C(NCc1cccs1)c1nc2c(nnn2Cc2ccccc2Cl)c(=O)[nH]1	5	111*	x	x	32	x

High-throughput results: PubChem, Broad Institute
